Activity calls are given as the source filed them.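 The calls were made as follows: active = a full or partial loss of lipid-probe fluorescence in the fish gall bladder, intestine or both, judged by eye; inactive = no fluorescence loss, or compound toxic to the fish.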

This experiment is described as follows: inhibitors of larval lipid processing in zebrafish, primary screen, whole organism, PED6 fluorescence, gall bladder and intestine (AID 686).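 Also: signal comes from phospholipase A2 cleavage of quenched PED6 carried via bile.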 As to conditions: Zebrafish larvae PED6 lipid processing, fluorescence scoring; screened at 20 µM (by protocol). Summed up: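 Doses: 20 µM single dose. Test system: live zebrafish larvae aged 5-7 days, whole organism. Quantity: five larvae per well. Measured by: By-eye fluorescence microscopy. Reagent: ingested quenched lipid PED6 at 100 nM. Read-out: visual per-well fluorescence inhibition score. Times: overnight exposure of larvae to compound plus PED6.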
With `Cc1nnc(N2CCOCC2)c2ccccc12`, the call was inactive.
Under `CCOc1ccc2c(c1)n([O-])c1c([n+]2=O)CCCC1` stands “inactive”; under `C[N+]1(CCNC(=O)/C=N/O)CCCCC1`, “inactive”; under `Cc1ccc(C(=O)NCCCNCCCNC(=O)c2ccc(C)nc2)cn1`, “inactive”.
In the case of `CCCCCOc1ccccc1C(=O)NCCCC(=O)O`, the call was inactive.
The value for `CCN(CC)c1nc(C)c2c(c1C#N)CC(C)(C)OC2` was “inactive”.
For the molecule `Cn1ncc(N=Cc2ccccc2O)c1C(=O)N1CCOCC1`, the call was inactive.
Under `CN1CCN(c2c3c(c(C#N)c4nc5ccccc5n24)CCCC3)CC1` stands “inactive”; under `CC(C(=O)NC(=O)NCc1ccccc1)N1C(=O)c2ccccc2C1=O` (stereo unspecified), “inactive”; under `COC(=O)c1cc(Br)c(=O)n(-c2cc(C)on2)c1`, “inactive”.
`CCOC(=O)c1[nH]c2ccc(OC)cc2c1NC(=O)CCN1CCCC(C)C1` (stereo unspecified): the molecule was called inactive.
For the molecule `COc1cccc(C(=O)c2sc(NC(C)C)nc2N)c1`, the result was inactive.
Under `CCOc1ccc(-c2nc(C#N)c(N3CCN(CC)CC3)o2)cc1` stands “inactive”; under `CCC(CC)n1[nH]c(=O)cc1N`, “inactive”.
`CC1(C)Cc2nc(NCCN3CCOCC3)c(C#N)cc2CO1`: the result was inactive.
The value for `COc1ccc2nc(/N=C(\N)NC(=O)C(C)(C)C)nc(C)c2c1` was “inactive; toxic”.
Under `CC(C)CNc1nc2c(c(=O)n(C)c(=O)n2C)n1Cc1cccc(Br)c1` stands “inactive”.
Under `COc1ccccc1C(=O)Nc1cc(Cl)ccc1O` stands “inactive”; under `c1ccc(-n2ncc3c(N4CCCC4)ncnc32)cc1`, “inactive”.
As to `NC(=O)C1CCN(CCC(=O)Nc2ccc(Br)cc2)CC1`, the outcome was inactive.
Turning to `CCCCC(=O)c1c(C)cc(C)[nH]c1=O`, the outcome was inactive.
